Reference: ChEMBL document CHEMBL3243947 (J Med Chem, 1979)
Counter-ions that a name gives are not always drawn.

Assays:
[1] = Negative inotropic activity in New Zealand White rabbit isolated atria assessed as reduction of tissue contractility after 15 mins; parameters: species or system Oryctolagus cuniculus, Cardiac atrium; conditions: 0.25 h
Method in brief: (§1)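 Isolated atria stabilized 90 min, paced by 2-ms pulses via platinum electrodes near SA node at 2.5× threshold voltage (threshold found at 240 pulses/min, mean of three). MDF averaged over three determinations. Drug added cumulatively without washout, reading 15 min after each dose, until MDF fell ~60%. Percent decrease in MDF or peak height plotted against log molar concentration and fitted by linear regression. Log ED40 read graphically. Three tissues per compound, averaged with SD.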

[2] = Selectivity index, ratio of pED40 for tissue contractility to pED40 for maximum driving response in New Zealand White rabbit isolated atria; parameters: species or system Oryctolagus cuniculus, Cardiac atrium
Method in brief: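 Ratio of ED40 for contractility to ED40 for MDF. Both come from the same cumulative 15-min dosing of paced isolated atria, with three tissues per compound.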

Heart [3] = experiment: Antiarrhythmic activity in New Zealand White rabbit isolated atria assessed as reduction of maximum driving frequency after 15 mins; format: functional, Oryctolagus cuniculus; method in brief: as §1
[4] = Octanol-phosphate buffer partition coefficient, log P of the compound; format: physicochemical
Method in brief: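 Compound stock in octanol-saturated buffer, about 0.05 mg/mL. Shaken with octanol 2 h at 37 °C, 200 oscillations/min, then centrifuged 2000 rpm for 4 min. Buffer-phase UV absorbance at λmax near 300 nm measured before and after. P = (Astd − Aext)/(Aext·f), with f the octanol:buffer volume ratio. Run in triplicate.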

Heart [5] = experiment: Antiarrhythmic activity in New Zealand White rabbit isolated atria assessed as reduction of maximum driving frequency after 15 mins in presence of 4X10'-8 M propranolol; format: functional, Oryctolagus cuniculus; method in brief: as §1
[6] = Selectivity index, ratio of pED40 for tissue contractility to pED40 for maximum driving response in New Zealand White rabbit isolated atria in presence of 4X10'-8 M propranolol; parameters: species or system Oryctolagus cuniculus, Cardiac atrium
[7] = Negative inotropic activity in New Zealand White rabbit isolated atria assessed as reduction of tissue contractility after 15 mins in presence of 4X10'-8 M propranolol; parameters: species or system Oryctolagus cuniculus, Cardiac atrium; conditions: 0.25 h; method in brief: as §1

Structure (SMILES)	pED40 [1]	logP [4]	pED40 [7]	Selectivity Index [2]	pED40 (Heart [3])	pED40 (Heart [5])	Selectivity Index [6]
Br.CC(C)NCC(O)COc1c(Br)cc(Br)c2ccccc12 (stereo unspecified)	5.53	2.71	–	0.4	5.1	–	–
CC(C)NCC(O)COc1ccc(S(N)(=O)=O)c2ccccc12.Cl (stereo unspecified)	3.35	-0.51	–	1.7	3.58	–	–
CCCCNCC(O)COc1cccc2ccccc12 (stereo unspecified)	5.38	2.08	–	1.8	5.64	–	–
COCCCNCC(O)COc1cccc2ccccc12 (stereo unspecified)	5.4	1.28	–	1.5	5.45	–	–
Cl.NCCCNCC(O)COc1cccc2ccccc12 (stereo unspecified)	4.47	-0.19	–	1	4.5	–	–
CC(C)NCC(O)COc1ccc(O)c2ccccc12 (stereo unspecified) [4-HYDROXYPROPRANOLOL SULFATE]	4.39	0.39	–	1.8	4.6	–	–

Further lines, with some results ahead:

pED40 [1]	logP [4]	pED40 [7]	Structure (SMILES)	Selectivity Index [2]	pED40 (Heart [3])	pED40 (Heart [5])	Selectivity Index [6]
5.26	2	–	CC(C)NCC(O)COc1ccc(Cl)c2ccccc12 (stereo unspecified)	0.9	5.2	–	–
4.92	-0.27	–	CC(C)NCC(O)COc1ccc(N)c2ccccc12.Cl (stereo unspecified)	1.6	5.02	–	–
–	0.31	4.79	Cl.NC(=O)CCCNCC(O)COc1cccc2ccccc12 (stereo unspecified)	–	–	4.89	1.4
3.02	0.21	–	Cl.O=C(O)CCCNCC(O)COc1cccc2ccccc12 (stereo unspecified)	2	3.41	–	–
3.06	-1.89	–	C[N+](C)(C)CCCNCC(O)COc1cccc2ccccc12.Cl.[Cl-] (stereo unspecified)	1.1	3.08	–	–
5.21	–	–	CC(C)NCC(O)COc1cccc2ccccc12 (stereo unspecified) [PROPRANOLOL]	–	5.43	–	–
